Reference: ChEMBL document CHEMBL1165965, “Synthesis and structure-activity relationships of 1,2,3,4-tetrahydropyrido[2,3-b]pyrazines as potent and selective inhibitors of the anaplastic lymphoma kinase” (Bioorg Med Chem, 2010)

Columns and labels:
[1] = molecular target: T1, Interleukin-1 receptor-associated kinase 3 (Homo sapiens) (UniProt Q9Y616); test: Inhibition of IRAK3 at 1 uM
T1 sequence (whole entry): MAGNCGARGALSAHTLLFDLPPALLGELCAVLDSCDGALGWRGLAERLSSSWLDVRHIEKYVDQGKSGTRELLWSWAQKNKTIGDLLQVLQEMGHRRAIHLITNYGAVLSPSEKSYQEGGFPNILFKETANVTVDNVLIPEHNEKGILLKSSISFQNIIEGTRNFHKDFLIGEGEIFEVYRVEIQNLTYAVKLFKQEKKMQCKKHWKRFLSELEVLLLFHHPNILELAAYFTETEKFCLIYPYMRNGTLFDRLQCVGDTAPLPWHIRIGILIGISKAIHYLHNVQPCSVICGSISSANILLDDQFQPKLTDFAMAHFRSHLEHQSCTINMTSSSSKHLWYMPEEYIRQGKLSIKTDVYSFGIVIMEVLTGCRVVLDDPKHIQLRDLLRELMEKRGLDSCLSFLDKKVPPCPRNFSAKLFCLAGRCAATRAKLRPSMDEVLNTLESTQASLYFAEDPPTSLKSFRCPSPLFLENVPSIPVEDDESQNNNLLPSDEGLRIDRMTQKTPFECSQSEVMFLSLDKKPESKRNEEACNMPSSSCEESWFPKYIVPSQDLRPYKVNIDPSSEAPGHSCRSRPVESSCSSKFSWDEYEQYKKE
Outline: (§1)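 Single-concentration screen on the Ambit KINOMEscan platform, run against a panel of 250–400 kinases. Per-kinase inhibition was also summarized as S(90), the fraction of kinases inhibited by more than 90%.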

[2] = test system: Proto-oncogene tyrosine-protein kinase receptor Ret (Homo sapiens), P07949 [V804L]; test: Inhibition of RET V804L mutant at 1 uM
Sequence of Proto-oncogene tyrosine-protein kinase receptor Ret (Homo sapiens), P07949 [V804L] (P07949 whole entry V804L): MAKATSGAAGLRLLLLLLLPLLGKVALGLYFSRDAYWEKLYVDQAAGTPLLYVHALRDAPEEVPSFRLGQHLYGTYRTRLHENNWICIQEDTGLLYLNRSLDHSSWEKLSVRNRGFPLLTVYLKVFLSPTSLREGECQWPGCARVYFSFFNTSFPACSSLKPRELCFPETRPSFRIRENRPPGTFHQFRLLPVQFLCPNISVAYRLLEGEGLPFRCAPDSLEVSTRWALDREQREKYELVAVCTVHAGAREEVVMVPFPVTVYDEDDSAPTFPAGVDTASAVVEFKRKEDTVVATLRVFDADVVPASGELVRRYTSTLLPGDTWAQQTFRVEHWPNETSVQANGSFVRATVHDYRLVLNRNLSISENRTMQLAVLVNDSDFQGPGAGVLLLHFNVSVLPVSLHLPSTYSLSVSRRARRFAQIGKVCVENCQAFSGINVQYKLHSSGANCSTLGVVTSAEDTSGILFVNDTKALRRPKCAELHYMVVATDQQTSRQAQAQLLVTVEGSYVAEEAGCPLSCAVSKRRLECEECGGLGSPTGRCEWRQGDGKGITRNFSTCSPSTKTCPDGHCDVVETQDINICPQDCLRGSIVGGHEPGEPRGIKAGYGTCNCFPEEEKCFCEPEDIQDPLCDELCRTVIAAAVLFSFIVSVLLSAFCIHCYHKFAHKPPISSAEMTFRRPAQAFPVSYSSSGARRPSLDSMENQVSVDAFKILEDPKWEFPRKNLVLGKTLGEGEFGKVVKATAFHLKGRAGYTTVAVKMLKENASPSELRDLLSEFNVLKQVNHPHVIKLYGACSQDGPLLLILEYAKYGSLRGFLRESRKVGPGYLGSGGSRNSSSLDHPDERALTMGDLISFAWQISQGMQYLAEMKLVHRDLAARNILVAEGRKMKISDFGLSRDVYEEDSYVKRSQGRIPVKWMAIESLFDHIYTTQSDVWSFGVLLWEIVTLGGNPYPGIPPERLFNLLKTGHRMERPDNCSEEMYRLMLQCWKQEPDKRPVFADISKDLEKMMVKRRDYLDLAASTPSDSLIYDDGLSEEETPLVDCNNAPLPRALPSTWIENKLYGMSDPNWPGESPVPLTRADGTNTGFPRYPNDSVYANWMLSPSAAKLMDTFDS

[3] = molecular target: Serine/threonine-protein kinase tousled-like 2 (Homo sapiens) (UniProt Q86UE8); test: Inhibition of TLK2 at 1 uM
Sequence of Serine/threonine-protein kinase tousled-like 2 (Homo sapiens) (Q86UE8 whole entry, looked up): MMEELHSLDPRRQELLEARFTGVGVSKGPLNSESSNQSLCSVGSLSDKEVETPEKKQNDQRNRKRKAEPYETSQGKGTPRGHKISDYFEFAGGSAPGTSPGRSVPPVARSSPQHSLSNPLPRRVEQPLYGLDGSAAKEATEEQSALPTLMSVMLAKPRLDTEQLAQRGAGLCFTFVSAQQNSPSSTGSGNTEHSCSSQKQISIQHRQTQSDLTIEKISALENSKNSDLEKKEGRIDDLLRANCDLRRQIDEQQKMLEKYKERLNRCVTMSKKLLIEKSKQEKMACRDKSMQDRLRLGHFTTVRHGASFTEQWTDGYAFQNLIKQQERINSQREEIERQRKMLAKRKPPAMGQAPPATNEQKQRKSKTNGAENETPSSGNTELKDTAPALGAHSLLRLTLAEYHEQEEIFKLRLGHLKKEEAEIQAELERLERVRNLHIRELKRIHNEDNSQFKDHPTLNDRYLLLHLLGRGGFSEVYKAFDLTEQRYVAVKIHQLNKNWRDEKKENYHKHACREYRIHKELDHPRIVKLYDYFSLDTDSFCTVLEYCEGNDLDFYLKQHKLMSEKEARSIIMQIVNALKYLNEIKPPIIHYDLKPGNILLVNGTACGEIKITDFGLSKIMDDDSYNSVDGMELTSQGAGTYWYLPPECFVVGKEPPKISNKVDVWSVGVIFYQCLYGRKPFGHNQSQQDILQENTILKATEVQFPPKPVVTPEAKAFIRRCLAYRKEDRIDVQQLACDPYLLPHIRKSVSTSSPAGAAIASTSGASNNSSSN

[4] = molecular target: T2, Tyrosine-protein kinase TXK (Homo sapiens) (UniProt P42681); test: Inhibition of TXK at 1 uM
T2 sequence (whole entry): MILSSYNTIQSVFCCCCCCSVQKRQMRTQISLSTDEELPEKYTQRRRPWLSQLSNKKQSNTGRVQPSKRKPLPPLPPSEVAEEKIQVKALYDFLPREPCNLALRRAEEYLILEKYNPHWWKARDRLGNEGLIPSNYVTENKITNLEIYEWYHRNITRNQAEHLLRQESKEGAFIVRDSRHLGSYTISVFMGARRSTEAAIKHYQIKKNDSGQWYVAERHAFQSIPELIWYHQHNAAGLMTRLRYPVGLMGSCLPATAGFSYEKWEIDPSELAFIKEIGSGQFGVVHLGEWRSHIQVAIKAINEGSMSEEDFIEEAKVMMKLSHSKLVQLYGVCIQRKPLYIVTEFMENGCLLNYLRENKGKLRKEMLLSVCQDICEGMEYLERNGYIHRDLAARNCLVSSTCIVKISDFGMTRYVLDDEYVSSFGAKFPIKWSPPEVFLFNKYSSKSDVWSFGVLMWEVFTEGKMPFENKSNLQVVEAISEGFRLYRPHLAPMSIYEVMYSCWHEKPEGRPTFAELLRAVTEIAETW

[5] = test system: Tyrosine-protein kinase ABL1 (Homo sapiens), P00519 [M351T]; test: Inhibition of ABL1 M351T mutant at 1 uM
Outline: (§2)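 Ambit KINOMEscan screen at a single concentration across a 250–400 kinase panel, recorded as percent inhibition. Selectivity was expressed as S(90), the fraction of kinases inhibited >90%.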

[6] = molecular target: Calcium/calmodulin-dependent protein kinase kinase 1 (Homo sapiens) (UniProt Q8N5S9); test: Inhibition of CAMKK1 at 1 uM; outline: as §2
Sequence of Calcium/calmodulin-dependent protein kinase kinase 1 (Homo sapiens) (Q8N5S9 whole entry, looked up): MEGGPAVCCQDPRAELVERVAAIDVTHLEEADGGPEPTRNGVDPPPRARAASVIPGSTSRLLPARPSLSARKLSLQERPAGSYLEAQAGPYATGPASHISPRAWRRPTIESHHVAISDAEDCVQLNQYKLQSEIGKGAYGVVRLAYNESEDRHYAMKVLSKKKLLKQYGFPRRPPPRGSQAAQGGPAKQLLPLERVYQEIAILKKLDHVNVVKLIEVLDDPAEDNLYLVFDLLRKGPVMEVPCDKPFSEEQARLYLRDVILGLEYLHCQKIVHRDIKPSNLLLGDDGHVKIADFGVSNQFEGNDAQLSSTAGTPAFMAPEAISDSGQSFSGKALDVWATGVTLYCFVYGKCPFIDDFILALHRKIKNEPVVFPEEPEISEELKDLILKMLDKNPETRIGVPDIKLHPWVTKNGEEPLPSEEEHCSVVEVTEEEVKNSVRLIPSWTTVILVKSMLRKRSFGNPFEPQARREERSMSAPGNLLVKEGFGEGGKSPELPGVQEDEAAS

[7] = molecular target: Macrophage colony-stimulating factor 1 receptor (Homo sapiens) (UniProt P07333); test: Inhibition of CSF1R at 1 uM
Sequence of Macrophage colony-stimulating factor 1 receptor (Homo sapiens) (P07333 whole entry): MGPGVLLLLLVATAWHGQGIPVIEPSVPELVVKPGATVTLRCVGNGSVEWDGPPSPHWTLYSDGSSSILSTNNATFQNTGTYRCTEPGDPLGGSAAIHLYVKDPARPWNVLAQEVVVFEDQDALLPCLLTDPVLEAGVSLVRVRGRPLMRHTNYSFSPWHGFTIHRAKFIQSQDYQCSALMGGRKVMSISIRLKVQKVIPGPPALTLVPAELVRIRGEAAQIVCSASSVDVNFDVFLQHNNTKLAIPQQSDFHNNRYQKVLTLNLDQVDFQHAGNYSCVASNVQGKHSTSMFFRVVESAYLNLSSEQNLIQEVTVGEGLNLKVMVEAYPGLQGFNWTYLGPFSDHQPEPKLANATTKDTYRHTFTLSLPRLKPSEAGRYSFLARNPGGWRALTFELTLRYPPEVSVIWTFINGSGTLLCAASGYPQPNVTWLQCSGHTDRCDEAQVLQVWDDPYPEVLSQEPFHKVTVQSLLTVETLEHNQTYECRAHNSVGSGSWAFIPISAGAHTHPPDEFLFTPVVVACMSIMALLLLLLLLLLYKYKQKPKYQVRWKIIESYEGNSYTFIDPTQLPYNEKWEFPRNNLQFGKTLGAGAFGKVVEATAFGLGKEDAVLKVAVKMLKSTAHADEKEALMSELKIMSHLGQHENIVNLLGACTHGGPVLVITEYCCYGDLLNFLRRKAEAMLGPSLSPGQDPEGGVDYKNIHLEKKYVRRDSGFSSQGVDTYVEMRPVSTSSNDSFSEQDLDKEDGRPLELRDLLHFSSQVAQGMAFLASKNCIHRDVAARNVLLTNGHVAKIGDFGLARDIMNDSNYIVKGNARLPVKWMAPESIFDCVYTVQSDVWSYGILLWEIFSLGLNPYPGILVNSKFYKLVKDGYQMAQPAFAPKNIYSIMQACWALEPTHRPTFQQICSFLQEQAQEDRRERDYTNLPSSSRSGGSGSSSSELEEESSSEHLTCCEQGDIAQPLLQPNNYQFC
Outline: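 Single-concentration screen using Ambit Bioscience KINOMEscan technology across a panel of 250–400 kinases. Per-kinase inhibition from this screen was summarized as S(90), the fraction of kinases inhibited by more than 90%.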

[8] = molecular target: T3, Cyclin-G-associated kinase (Homo sapiens) (UniProt O14976); test: Inhibition of GAK at 1 uM; outline: as §1
T3 sequence (whole entry): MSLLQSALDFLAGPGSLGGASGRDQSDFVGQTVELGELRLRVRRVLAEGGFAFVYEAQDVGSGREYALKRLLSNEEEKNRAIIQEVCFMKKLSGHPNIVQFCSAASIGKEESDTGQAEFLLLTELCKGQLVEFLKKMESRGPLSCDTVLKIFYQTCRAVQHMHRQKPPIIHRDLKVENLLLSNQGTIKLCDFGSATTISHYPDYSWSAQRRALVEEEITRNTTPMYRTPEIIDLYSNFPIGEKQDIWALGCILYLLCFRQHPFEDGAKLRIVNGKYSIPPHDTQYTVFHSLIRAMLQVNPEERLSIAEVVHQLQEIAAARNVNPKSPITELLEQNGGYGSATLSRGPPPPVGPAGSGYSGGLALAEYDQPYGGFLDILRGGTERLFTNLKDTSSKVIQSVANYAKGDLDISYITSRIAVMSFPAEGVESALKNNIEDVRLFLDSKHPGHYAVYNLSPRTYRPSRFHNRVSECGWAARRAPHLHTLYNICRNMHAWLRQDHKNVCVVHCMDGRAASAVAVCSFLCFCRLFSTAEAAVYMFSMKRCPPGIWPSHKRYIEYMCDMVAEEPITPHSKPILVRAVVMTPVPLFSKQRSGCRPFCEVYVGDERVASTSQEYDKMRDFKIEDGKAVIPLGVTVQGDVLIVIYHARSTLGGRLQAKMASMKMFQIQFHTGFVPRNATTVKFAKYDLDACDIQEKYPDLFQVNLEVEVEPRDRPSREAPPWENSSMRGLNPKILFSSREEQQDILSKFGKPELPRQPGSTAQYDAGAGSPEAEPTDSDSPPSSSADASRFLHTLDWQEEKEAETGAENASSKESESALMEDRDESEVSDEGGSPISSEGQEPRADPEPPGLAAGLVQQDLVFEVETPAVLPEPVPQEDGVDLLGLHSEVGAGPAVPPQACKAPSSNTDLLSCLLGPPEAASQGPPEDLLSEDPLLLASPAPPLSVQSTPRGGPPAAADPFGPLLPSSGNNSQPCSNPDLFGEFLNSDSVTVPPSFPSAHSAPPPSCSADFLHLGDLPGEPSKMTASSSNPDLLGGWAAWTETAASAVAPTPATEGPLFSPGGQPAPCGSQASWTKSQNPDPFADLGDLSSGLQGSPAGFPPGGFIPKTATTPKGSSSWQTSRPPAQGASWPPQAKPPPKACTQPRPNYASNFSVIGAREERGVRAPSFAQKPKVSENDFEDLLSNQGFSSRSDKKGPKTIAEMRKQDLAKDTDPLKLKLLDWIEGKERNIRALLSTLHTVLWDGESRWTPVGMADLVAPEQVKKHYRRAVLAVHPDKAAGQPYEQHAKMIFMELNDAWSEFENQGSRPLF

| SMILES | inhibition [1] [%] | inhibition [2] [%] | inhibition [3] [%] | inhibition [4] [%] | inhibition [5] [%] | inhibition [6] [%] | inhibition [7] [%] | inhibition [8] [%] |
| --- | --- | --- | --- | --- | --- | --- | --- | --- |
| CN1CCN(c2ccc(-c3cnc4c(c3)N(Cc3cc(Cl)ccc3Cl)CCN4)cn2)CC1 | < 50 | < 50 | < 50 | < 50 | 68 | < 50 | 88 | < 50 |
| CN1CCN(c2ccc(-c3cnc4c(c3)N(Cc3cc(Cl)ccc3C(F)(F)F)CCN4)cn2)CC1 | < 50 | < 50 | < 50 | < 50 | < 50 | < 50 | 88 | < 50 |
| CN1CCN(c2ccc(-c3cnc4c(c3)N(Cc3c(F)ccc(F)c3Cl)CCN4)cn2)CC1 | < 50 | < 50 | < 50 | < 50 | 87 | < 50 | 96 | < 50 |
| O=C(c1ccc(-c2cnc3c(c2)N(Cc2cc(Cl)ccc2C(F)(F)F)CCN3)cc1)N1CCC(N2CCCC2)CC1 | < 50 | – | < 50 | < 50 | < 50 | < 50 | 96.6 | < 50 |
| COC1CCN(C(=O)c2ccc(-c3cnc4c(c3)N(Cc3cc(Cl)ccc3C(F)(F)F)CCN4)cc2)CC1 | < 50 | – | < 50 | < 50 | < 50 | < 50 | 74.2 | < 50 |
| FC(F)(F)c1ccc(Cl)cc1CN1CCNc2ncc(-c3ccnc(N4CCNCC4)c3)cc21 | 74 | 89 | < 50 | < 50 | < 50 | < 50 | 99 | < 50 |
| CN1CCN(c2ccc(-c3cnc4c(c3)N(Cc3cc(F)ccc3F)CCN4)cn2)CC1 | < 50 | < 50 | < 50 | < 50 | 71.9 | < 50 | < 50 | < 50 |
| O=C(c1ccc(-c2cnc3c(c2)N(Cc2cc(Cl)ccc2C(F)(F)F)CCN3)cc1)N1CCCCC1 | < 50 | – | < 50 | < 50 | < 50 | < 50 | < 50 | < 50 |
| CC(=O)N1CCN(c2cc(-c3cnc4c(c3)N(Cc3cc(Cl)ccc3C(F)(F)F)CCN4)ccn2)CC1 | < 50 | < 50 | < 50 | < 50 | < 50 | < 50 | 93 | < 50 |
| O=C(O)c1ccc(-c2cnc3c(c2)N(Cc2cc(Cl)ccc2C(F)(F)F)CCN3)cc1 | < 50 | – | < 50 | < 50 | < 50 | < 50 | < 50 | 66.5 |
